# Experimental data reported in ChEMBL document CHEMBL1124784, “Synthesis and bioactivity of a new class of rigid glutamate analogues. Modulators of the N-methyl-D-aspartate receptor” (1990).
# Values joined by “and” are separate entries in the source; they are usually repeats but may differ in a detail not shown here. Identical values can stand only once.
# What was measured:
# [1] = test system: Cerebellar granule neurone; assay: Influx of calcium in Cerebellar Granule Cells of rat after 10 min of incubation with compound; assay type: functional
# Summary of the method: (§1)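 Cerebellar granule cells preincubated 15 min with 50 μM azetidine, then 10 min without (basal) or with 10 μM glutamate or 10 μM aspartate; 45Ca2+ influx measured. Percent stimulation relative to agonist alone (100%) after subtracting respective basal values; means ± SEM of four experiments.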
# [2] = test system: Cerebellar granule neurone; assay: Influx of calcium in Cerebellar Granule Cells of rat after 10 min of incubation with compound and 10 uM aspartate; assay type: functional; summary of the method: as §1
# [3] = test system: Cerebellar granule neurone; assay: Stimulation caused by aspartate in Cerebellar Granule Cells over basal stimulation; assay type: functional, Rattus norvegicus; summary of the method: as §1
# [4] = test system: Cerebellar granule neurone; assay: Stimulation caused by Glutamate in Cerebellar Granule Cells over basal stimulation; assay type: functional, Rattus norvegicus; summary of the method: as §1
# [5] = test system: Cerebellar granule neurone; assay: Influx of calcium in Cerebellar Granule Cells of rat after 10 min of incubation with compound and 10 uM glutamate; assay type: functional; summary of the method: as §1
# [6] = test system: Cerebellar granule neurone; assay: Stimulation caused by Aspartate in Cerebellar Granule Cells at 50 uM concentration; assay type: functional, Rattus norvegicus
# Summary of the method: (§2)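 Rat cerebellar granule cells (8-day-old rats), cultured 8–9 days; HEPES saline pH 7.35 with 1.3 mM CaCl2, 45CaCl2 tracer 10 min, then azetidine 50 μM 15 min at 37 °C, then agonist 10 min. Kainate/quisqualate media held 1 mM MgCl2 and 10 μM CPP. Choline/EGTA wash stop; 45Ca uptake per mg protein.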
# [7] = test system: Cerebellar granule neurone; assay: Stimulation caused by Aspartate in Cerebellar Granule Cells at 50 uM concentration in presence of 10 uM CPP; assay type: functional, Rattus norvegicus; summary of the method: as §2
# [8] = test system: Cerebellar granule neurone; assay: Stimulation caused by Aspartate in Cerebellar Granule Cells at 50 uM concentration in presence of 100 uM kainate; assay type: functional, Rattus norvegicus; summary of the method: as §2
# [9] = test system: Cerebellar granule neurone; assay: Stimulation caused by Aspartate in Cerebellar Granule Cells at 50 uM concentration in presence of 100 uM quisqualate; assay type: functional, Rattus norvegicus; summary of the method: as §2
# [10] = test system: Cerebellar granule neurone; assay: Stimulation caused by Aspartate in Cerebellar Granule Cells at 50 uM concentration in presence of 1 uM glutamate; assay type: functional, Rattus norvegicus; summary of the method: as §2
# [11] = test system: Cerebellar granule neurone; assay: Stimulation caused by Aspartate in Cerebellar Granule Cells at 50 uM concentration in presence of 50 uM NMDA; assay type: functional, Rattus norvegicus; summary of the method: as §2
# [12] = test system: Cerebellar granule neurone; assay: Ability to induce calcium uptake in cerebellar granule cells was determined at 50 uM concentration in presence of 100 uM kainate (control = 56+/-3.7); assay type: functional, Rattus norvegicus; summary of the method: as §2
# [13] = test system: Cerebellar granule neurone; assay: Ability to induce calcium uptake in cerebellar granule cells was determined at 50 uM concentration in presence of 100 uM quisqualate (control=15+/-1.2); assay type: functional, Rattus norvegicus; summary of the method: as §2
# [14] = test system: Cerebellar granule neurone; assay: Ability to induce calcium uptake in cerebellar granule cells was determined at 50 uM concentration in presence of 10 uM CPP (control= 5.4+/-0.3); assay type: functional, Rattus norvegicus; summary of the method: as §2
# [15] = test system: Cerebellar granule neurone; assay: Ability to induce calcium uptake in cerebellar granule cells was determined at 50 uM concentration in presence of 1 uM glutamate (control= 39+/-3.8); assay type: functional, Rattus norvegicus; summary of the method: as §2
# [16] = test system: Cerebellar granule neurone; assay: Ability to induce calcium uptake in cerebellar granule cells was determined at 50 uM concentration in presence of 50 uM NMDA (control = 91+/-6.5); assay type: functional, Rattus norvegicus; summary of the method: as §2
# [17] = test system: Cerebellar granule neurone; assay: Ability to induce calcium uptake in cerebellar granule cells was determined at 50 uM concentration (control= 16+/-1.5); assay type: functional, Rattus norvegicus; summary of the method: as §2
# Rattus norvegicus [18] = species: Rattus norvegicus; assay: Effect on fractional [3H]GABA release from rat forebrain neurons in culture; assay type: functional
# Summary of the method: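 Embryonic rat forebrain neurons cultured 8–9 days, loaded with 1 μCi/mL [3H]GABA 60–90 min at 37 °C, washed eight times at 5 min intervals in Mg2+-free HEPES saline, then agonist added; CGS 19755 (100 μM) where used added 5 min before. Evoked efflux minus basal, as fraction of remaining cell tritium (SDS-solubilized); 4–6 wells.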
# Rattus norvegicus [19] = species: Rattus norvegicus; assay: Effect on fractional [3H]GABA release from rat forebrain neurons in culture in the presence of 100 uM CGS 19755
# [20] = test system: Cerebellar granule neurone; assay: Stimulation caused by Aspartate in Cerebellar Granule Cells at 50 uM concentration in presence of 10 uM aspartate
# [21] = test system: Cerebellar granule neurone; assay: Ability to induce calcium uptake in cerebellar granule cells was determined at 50 uM concentration in presence of 10 uM aspartate (control = 43+/-2.9)
structure (smiles),measurement,setting,value
O=C(O)[C@@H]1CCN1,Influx,[1],16 nM/mg
same,Influx,[2],44.5 nM/mg
same,Stimulation,[3],105%
O=C(O)[C@H]1C[C@@H](C(=O)O)N1Cc1ccccc1,Influx,[1],15 nM/mg
COC(=O)[C@@H]1C[C@H](C(=O)OC)N1,Influx,[1],19 nM/mg
NC(=O)[C@@H]1C[C@H](C(=O)O)N1,Influx,[1],20 nM/mg
CC(C)(C)OC(=O)[C@H]1C[C@@H](C(=O)O)N1,Stimulation,[4],144%
same,Influx,[1],15 nM/mg
same,Influx,[2],52 nM/mg
same,Influx,[5],67 nM/mg
same,Stimulation,[3],136%
NC(=O)[C@@H]1C[C@H](C(N)=O)N1,Influx,[1],15 nM/mg
COC(=O)[C@@H]1C[C@@H](C(=O)OC(C)(C)C)N1,Stimulation,[4],105%
same,Influx,[1],15 nM/mg
same,Influx,[5],52 nM/mg
CC(=O)N1[C@@H](C(=O)O)C[C@H]1C(=O)O,Influx,[1],16 nM/mg
CCCCCCN1[C@@H](C(=O)O)C[C@H]1C(=O)O,Influx,[1],16 nM/mg
O=C(O)[C@H]1C[C@@H](CO)N1,Influx,[1],19 nM/mg
same,Influx,[2],58 nM/mg
COC(=O)[C@H]1C[C@@H](C(=O)O)N1,Influx,[1],18 nM/mg
O=C(O)[C@@H]1C[C@H](C(=O)O)N1,Stimulation,[6],144%
same,Stimulation,[7],91%
same,Stimulation,[8],93%
same,Stimulation,[9],100%
same,Stimulation,[10],268%
same,Stimulation,[11],151%
same,Stimulation,[4],186%
same,Influx,[12],52 nM/mg
same,Influx,[13],15 nM/mg
same,Influx,[14],4.9 nM/mg
same,Influx,[15],85 nM/mg
same,Influx,[16],136 nM/mg
same,Influx,[17],23 nM/mg
same,Influx,[1],25 nM/mg and 21 nM/mg
same,Influx,[2],68 nM/mg
same,Influx,[5],92 nM/mg
same,Release,Rattus norvegicus [18],1.04%
same,Stimulation,[3],175%
same,Release,Rattus norvegicus [19],-0.08%
same,Stimulation,[20],193%
same,Influx,[21],75 nM/mg
CC(C)(C)OC(=O)[C@@H]1C[C@@H](C(=O)O)N1,Stimulation,[4],97%
same,Influx,[1],16 nM/mg
same,Influx,[5],51 nM/mg
COC(=O)[C@H]1C[C@@H](C(=O)OC(C)(C)C)N1,Stimulation,[4],111%
same,Influx,[1],14 nM/mg
same,Influx,[2],43 nM/mg
same,Influx,[5],54 nM/mg
same,Stimulation,[3],107%
O=C(O)[C@@H]1C[C@@H](C(=O)O)N1,Stimulation,[4],106%
same,Influx,[1],14 nM/mg
same,Influx,[5],52 nM/mg
C=C(C)[C@H]1CN[C@H](C(=O)O)[C@H]1CC(=O)O [KAINIC ACID],Release,Rattus norvegicus [18],2.65%
same,Release,Rattus norvegicus [19],2.63%
CN[C@H](CC(=O)O)C(=O)O [N-METHYL-D-ASPARTIC ACID (NMDA)],Release,Rattus norvegicus [18],0.73%
same,Release,Rattus norvegicus [19],0.09%
